Drawing on ChEMBL document CHEMBL1158486, “Combining hit identification strategies: fragment-based and in silico approaches to orally active 2-aminothieno[2,3-d]pyrimidine inhibitors of the Hsp90 molecular chaperone” (J Med Chem, 2009), this text covers Activity for 1 molecule.

The source made the active and inactive calls. The calls are words filed in the database; no cut-off is given here.

Test [1] relates to HCT-116. Briefly: Depletion of CDK4 protein expression in human HCT116 cells after 24 hrs by Western immunoblotting. In kind it is functional, cell-based. The method in brief: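 BT474 or HCT116 cells treated for 24 h at 25, 50, 100, 200 and 400 nM. Lysates prepared in 50 mM Tris-HCl with 2% SDS, pH 6.8, and protein measured by BCA. Equal loads run on SDS-PAGE and transferred to PVDF; probed with ECL detection, with GAPDH as loading control.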
In general terms: In western blotting, separated proteins are transferred to a membrane and probed.

Test [2] has as its system HCT-116. Briefly: Depletion of HER2 protein expression in human HCT116 cells at 25 nM after 24 hrs by Western immunoblotting. Type of test: functional, cell-based.
Test [3] concerns Mus musculus. Briefly: Modulation of CDK4 protein expression in human WM266.4 cells xenografted in Ncr athymic mouse at 50 mg/kg, po commenced 6 days after tumor cell inoculation and continued daily for 21 days measured 24 hrs after final dose by Western immunoblotting. In kind it is functional, organism-based. On the set-up: dose 50 mg/kg. (A xenograft is tissue or cells of one species grown in another, often human tumour cells in immunodeficient mice.)

For test [4], the system named is Mus musculus. The test is described as follows: Modulation of HER2 protein expression in human PC3LN3 cells xenografted in CrTac:Ncr-Fox1 nude athymic mouse at 100 mg/kg, po qd commenced 12 days after tumor cell inoculation measured for 14 days measured 24 hrs after final dose by Western immunoblotting. Type of test: functional, organism-based. Also on record: dose 100 mg/kg.

The subject of the next test is BT-474. The test is described as follows: Reduction of HER2 protein expression in human BT474 cells at 2 times GI50 after 24 hrs by Western immunoblotting. In kind it is functional, cell-based. The method in brief:
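BT474 cells exposed 24 h to compound at 2, 4 or 8 times the cellular GI50. Lysates made in 50 mM Tris-HCl, 2% SDS pH 6.8 and protein assayed by BCA. Equal protein run on SDS-PAGE, transferred to PVDF, immunoblotted with ECL detection; GAPDH used as loading control.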

`CCNC(=O)c1cc2c(-c3cc(OCCN(CC)CC)c(Cl)cc3Cl)nc(N)nc2s1`: in the test on HCT-116 [1], the Activity result was “Dose-dependent effect”. The result in the test on HCT-116 [2] was inactive. Besides, the outcome in the test with Mus musculus [3], in the test with Mus musculus [4] and in the test with BT-474 was Active.
